Test results as given in ChEMBL document CHEMBL1153915, “[18F]FEAC and [18F]FEDAC: Two novel positron emission tomography ligands for peripheral-type benzodiazepine receptor in the brain” (Bioorg Med Chem Lett, 2009).

Tests used:
[1] = Distribution coefficient, log D in octanol/phosphate buffer at pH 7.4 by shaking flask method; assay type: physicochemical
[2] = Displacement of [11C]flumazenil from CBR receptor in rat brain membrane; assay type: cell membranes
Outline: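 Competition against [11C]flumazenil binding in rat brain homogenate; Ki derived; mean ± SD from duplicate homogenates.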

Translocator protein [3] = biological target: T1, Translocator protein (Rattus norvegicus, UniProt P16257); assay: Displacement of [11C]DAA1106 from PBR receptor in rat brain membrane; assay type: cell membranes
T1 sequence (P16257 whole entry, looked up): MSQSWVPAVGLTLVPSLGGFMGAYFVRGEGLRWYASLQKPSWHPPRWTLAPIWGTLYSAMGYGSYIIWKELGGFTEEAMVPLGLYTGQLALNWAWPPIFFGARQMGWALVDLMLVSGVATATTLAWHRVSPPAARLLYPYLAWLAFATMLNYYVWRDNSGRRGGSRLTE

Translocator protein [4] = biological target: T1, Translocator protein; assay: Displacement of [11C]PK11195 from PBR receptor in rat brain membrane; assay type: cell membranes
Striatum [5] = assay: Drug uptake in non-lesioned Sprague-Dawley rat striatum assessed as standardized uptake value; assay type: ADME, tissue-based; conditions: in vivo
Outline: (§1)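 Dynamic small-animal PET of [18F]-labelled ligand in neuroinflammatory rats (n = 4). Striatal time-activity curves are expressed as SUV = (radioactivity per cm3 tissue / injected radioactivity) × g body weight, as mean ± SD.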

Striatum [6] = assay: Drug uptake in kainic acid-lesioned Sprague-Dawley rat striatum assessed as standardized uptake value; assay type: ADME, tissue-based; conditions: in vivo; outline: as §1
Striatum [7] = assay: Ratio of drug uptake in kainic acid-lesioned to non-lesioned Sprague-Dawley rat striatum after 10 to 20 mins; assay type: ADME, tissue-based; conditions: in vivo
Outline: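 From small-animal PET time-activity curves in neuroinflammatory rats (n = 4), the radioactivity in the lesioned striatum is divided by that in the non-lesioned striatum over the scan, and the maximum ratio is taken.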

With `COc1ccc(OCCF)c(CN(C(C)=O)c2cc(F)ccc2Oc2ccccc2)c1` the logD [1] was 3.8, the Ki [2] was greater than 1000 nM and the Ki (Translocator protein [3]) was 0.08 nM.
Work on `CN(Cc1ccccc1)C(=O)Cn1c(=O)n(CCF)c2cnc(-c3ccccc3)nc21` yielded a Ki (Translocator protein [4]) of 1.34 nM, a logD [1] of 3.2 and a Ki [2] of 8400 nM.
Compound `Cn1c(=O)n(CC(=O)N(CCF)Cc2ccccc2)c2nc(-c3ccccc3)ncc21` has a Ki (Translocator protein [4]) of 0.51 nM, a logD [1] of 3.1 and a Ki [2] greater than 8400 nM.
`COc1ccc(OCC[18F])c(CN(C(C)=O)c2cc(F)ccc2Oc2ccccc2)c1` showed an SUV (Striatum [5]) of 1.3 and an SUV (Striatum [6]) of 1.5.
`CCN(Cc1ccccc1)C(=O)Cn1c(=O)n(CC[18F])c2cnc(-c3ccccc3)nc21` showed an SUV (Striatum [5]) of 0.8, an SUV (Striatum [6]) of 1.2 and a Ratio (Striatum [7]) of 2.5.
Compound `CCN(Cc1ccccc1)C(=O)Cn1c(=O)n(C)c2cnc(-c3ccccc3)nc21` has a Ki (Translocator protein [4]) of 0.2 nM, a logD [1] of 3.3 and a Ki [2] greater than 8400 nM.
Work on `CCN(Cc1ccccc1)C(=O)Cn1c(=O)n(CCF)c2cnc(-c3ccccc3)nc21` yielded a Ki (Translocator protein [4]) of 0.49 nM, a logD [1] of 3.6 and a Ki [2] greater than 8400 nM.
`CN(Cc1ccccc1)C(=O)Cn1c(=O)n(CC[18F])c2cnc(-c3ccccc3)nc21` showed an SUV (Striatum [5]) of 0.9, an SUV (Striatum [6]) of 1.6 and a Ratio (Striatum [7]) of 2.5.
Work on `CCC(C)N(C)C(=O)c1cc2ccccc2c(-c2ccccc2Cl)n1` (stereo not given) [PK-11195] yielded a logD [1] of 3.7 and a Ki [2] greater than 8400 nM.
